# Measurements taken from ChEMBL document CHEMBL1124746, “Synthesis and antitumor evaluation in mice of certain 7-deazapurine (pyrrolo[2,3-d]pyrimidine) and 3-deazapurine (imidazo[4,5-c]pyridine) nucleosides structurally related to sulfenosine, sulfinosine, and sulfonosine” (1990).
# Tests used:
# L1210 [1] = experiment: Tested for post inoculation lifespan in L1210-inoculated mice at dose 288 mg/kg administered intraperitoneally; assay type: functional, Mus musculus; conditions: route intraperitoneal
# Summary of the method: (§1)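 Female BDF1 mice (~18 g) were inoculated ip on day 0 with 1 × 10⁶ L1210 cells and treated once ip 24 h later with drug in water (0.01 mL/g); saline controls. Groups had six mice. %T/C = mean life span treated / mean life span control × 100, with T/C ≥ 125 taken as significant. Deaths were assigned to leukemia or drug toxicity by timing and necropsy.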
# L1210 [2] = experiment: Tested for percent of L1210 cells killed by dose 288 mg/kg administered intraperitoneally; assay type: functional, Mus musculus; conditions: route intraperitoneal
# Summary of the method: (§2)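 Female BDF1 mice (~18 g) were inoculated ip on day 0 with 1 × 10⁶ murine L1210 leukemia cells. They got a single ip bolus 24 h later of drug freshly dissolved in water, at 0.01 mL/g body weight. Controls received saline. The percentage of cells killed was estimated from residual leukemia body burden, using inoculum-response data relating inoculum size to postinoculation life span.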
# L1210 [3] = experiment: Tested for percent of L1210 cells killed by dose 173 mg/kg administered intraperitoneally; assay type: functional, Mus musculus; conditions: route intraperitoneal; summary of the method: as §2
# L1210 [4] = experiment: Tested for post inoculation lifespan in L1210-inoculated mice at dose 173 mg/kg administered intraperitoneally; assay type: functional, Mus musculus; conditions: route intraperitoneal; summary of the method: as §1
# L1210 [5] = experiment: Tested for post inoculation lifespan in L1210-inoculated mice at dose 62 mg/kg administered intraperitoneally; assay type: functional, Mus musculus; conditions: route intraperitoneal; summary of the method: as §1
# L1210 [6] = experiment: Tested for percent of L1210 cells killed by dose 62 mg/kg administered intraperitoneally; assay type: functional, Mus musculus; conditions: route intraperitoneal; summary of the method: as §2
# L1210 [7] = experiment: Tested for post inoculation lifespan in L1210-inoculated mice at dose 104 mg/kg administered intraperitoneally; assay type: functional, Mus musculus; conditions: route intraperitoneal; summary of the method: as §1
# L1210 [8] = experiment: Tested for percent of L1210 cells killed by dose 104 mg/kg administered intraperitoneally; assay type: functional, Mus musculus; conditions: route intraperitoneal; summary of the method: as §2
# L1210 [9] = experiment: Tested for post inoculation lifespan in L1210-inoculated mice at dose 480 mg/kg administered intraperitoneally; assay type: functional, Mus musculus; conditions: route intraperitoneal; summary of the method: as §1
# L1210 [10] = experiment: Tested for percent of L1210 cells killed by dose 480 mg/kg administered intraperitoneally; assay type: functional, Mus musculus; conditions: route intraperitoneal; summary of the method: as §2
# L1210 [11] = experiment: Tested for percent of L1210 cells killed by dose 173 mg/kg administered intraperitoneally; conditions: Mus musculus, route intraperitoneal
# L1210 [12] = experiment: Tested for post inoculation lifespan in L1210-inoculated mice at dose 800 mg/kg administered intraperitoneally; assay type: functional, Mus musculus; conditions: route intraperitoneal; summary of the method: as §1
# L1210 [13] = experiment: Tested for percent of L1210 cells killed by dose 800 mg/kg administered intraperitoneally; assay type: functional, Mus musculus; conditions: route intraperitoneal; summary of the method: as §2
# L1210 [14] = experiment: Tested for percent of L1210 cells killed by dose 37 mg/kg administered intraperitoneally; assay type: functional, Mus musculus; conditions: route intraperitoneal; summary of the method: as §2
# L1210 [15] = experiment: Tested for post inoculation lifespan in L1210-inoculated mice at dose 37 mg/kg administered intraperitoneally; assay type: functional, Mus musculus; conditions: route intraperitoneal; summary of the method: as §1
smiles,measurement,setting,value
NS(=O)(=O)c1ncnc2c1ccn2[C@H]1C[C@H](O)[C@@H](CO)O1,T/C,L1210 [1],113%
same,Cells killed,L1210 [2],67.94%
Nc1nc([S+](N)[O-])c2ccn([C@@H]3C[C@@H](O)[C@H](CO)O3)c2n1 (stereo partly drawn),Cells killed,L1210 [3],0%
same,T/C,L1210 [4],100%
OC[C@H]1O[C@@H](n2ccc3c(S)ncnc32)C[C@@H]1O,T/C,L1210 [5],96%
same,Cells killed,L1210 [6],0%
NSc1ncnc2c1ccn2[C@H]1C[C@H](O)[C@@H](CO)O1,T/C,L1210 [7],101%
same,Cells killed,L1210 [8],2%
N[S+]([O-])c1ncnc2c1ccn2[C@@H]1C[C@@H](O)[C@H](CO)O1 (stereo partly drawn),T/C,L1210 [9],112%
same,Cells killed,L1210 [10],60.59%
NSc1nc(N)nc2c1ccn2[C@H]1C[C@H](O)[C@@H](CO)O1,Cells killed,L1210 [11],46.64%
same,T/C,L1210 [4],112%
Nc1nc(S)c2ccn([C@H]3C[C@H](O)[C@@H](CO)O3)c2n1,T/C,L1210 [7],105%
same,Cells killed,L1210 [8],35.63%
Nc1cc2c(ncn2C2O[C@H](CO)[C@@H](O)[C@H]2O)c(S)n1 (stereo partly drawn),T/C,L1210 [7],93%
same,Cells killed,L1210 [8],0%
Nc1nc([S+](N)[O-])c2ccn(C3O[C@H](CO)[C@@H](O)[C@H]3O)c2n1 (stereo partly drawn),T/C,L1210 [1],115%
same,Cells killed,L1210 [2],76.93%
Nc1cc2c(ncn2C2O[C@H](CO)[C@@H](O)[C@H]2O)c([S+](N)[O-])n1 (stereo partly drawn),T/C,L1210 [12],102%
same,Cells killed,L1210 [13],16.32%
NSc1nc(N)cc2c1ncn2C1O[C@H](CO)[C@@H](O)[C@H]1O (stereo partly drawn),T/C,L1210 [5],103%
same,Cells killed,L1210 [6],21.86%
Nc1nc(S(N)(=O)=O)c2ccn(C3O[C@H](CO)[C@@H](O)[C@H]3O)c2n1 (stereo partly drawn),T/C,L1210 [9],100%
same,Cells killed,L1210 [10],0%
Nc1nc(S)c2ccn(C3O[C@H](CO)[C@@H](O)[C@H]3O)c2n1 (stereo partly drawn),Cells killed,L1210 [14],0%
same,T/C,L1210 [15],90%
NSc1nc(N)nc2c1ccn2C1O[C@H](CO)[C@@H](O)[C@H]1O (stereo partly drawn),T/C,L1210 [7],111%
same,Cells killed,L1210 [8],66.6%
